# Screening data as filed in PubChem.
# GRK2 inh: compounds blocking aptamer binding on GRK2 – biochemical, human GRK2, bead flow cytometry, HTS, primary screen. Beta-adrenergic receptor kinase 1 (Homo sapiens), P25098. FAM-aptamer displacement from GRK2. inhibition of aptamer binding, % at 10 µM. 330,000 compounds, 0.59% hits. AID 488847, 2010;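 active = inhibition of aptamer binding above 40%, roughly 3 SD of noise, on plates passing a quality check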;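 also: median bead fluorescence of bound FAM aptamer so fluorescent compounds give negative values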
# Scp-1 inhibitor: Scp-1 phosphatase inhibitors, primary screen, biochemical, colorimetric, uHTS. Carboxy-terminal domain RNA polymerase II polypeptide A small phosphatase 1 (Homo …. Recombinant Scp1, phosphopeptide, malachite green phosphate absorbance. inhibition, % at 20 µM. 340,000 compounds, 0.88% hits. AID 493091, 2011;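 active = inhibition above about 50% at 20 µM, limit read from the data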;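 also: plate controls were DMSO wells with enzyme for no effect and wells lacking enzyme for full effect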
# Target sequence (Q9GZU7 76-261 limits assumed): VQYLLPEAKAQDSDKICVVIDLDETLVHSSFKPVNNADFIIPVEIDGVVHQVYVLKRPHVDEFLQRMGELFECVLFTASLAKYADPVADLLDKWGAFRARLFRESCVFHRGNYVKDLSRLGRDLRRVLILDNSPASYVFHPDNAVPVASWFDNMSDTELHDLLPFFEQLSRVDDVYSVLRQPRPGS
#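 assay system = SCP-1 phosphatase catalytic domain, residues 76-261 | buffer or medium = 50 mM Tris acetate pH 5.5, 0.005% Tween-20, 10 mM MgCl2 | incubation = enzyme reaction 45 min at room temperature, colour 5 min, stabilisation 30 min | signal = Phosphate-binding colour reagent, absorbance read at 630 nm | measure = % inhibition at 20 µM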
# LMPTP block: LMPTP phosphatase inhibitors, primary screen, biochemical, fluorescence intensity, uHTS; Low molecular weight phosphotyrosine protein phosphatase (Homo sapiens), P24666; recombinant LMPTP-A, OMFP fluorogenic substrate; inhibition, % at 20 µM; 360,000 compounds, 0.22% hits;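 active = compounds that cut the enzyme signal by at least half of the control window in the single-dose screen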;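 also: plate controls were DMSO wells with enzyme plus substrate for no effect and substrate without enzyme for full effect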
# Target sequence (P24666 whole entry, looked up): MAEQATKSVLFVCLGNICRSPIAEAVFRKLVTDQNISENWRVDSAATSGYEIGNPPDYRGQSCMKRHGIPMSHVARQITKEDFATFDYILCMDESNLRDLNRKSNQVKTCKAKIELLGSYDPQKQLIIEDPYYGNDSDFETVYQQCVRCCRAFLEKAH
#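 test system = LMPTP-A | amount = 0.625 nM LMPTP-A final | reagent = fluorogenic phosphatase substrate OMFP at 400 µM final | incubation = 50 min at room temperature | benchmarks = no-enzyme low control, uninhibited high control | medium = Bis-Tris pH 6.0, DTT, detergent | signal = fluorescence intensity of OMFP turnover product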
# SUMO1-SIM PPI: modulators of SUMO1 protein-protein interactions, primary screen, biochemical, uHTS; Small ubiquitin-related modifier 1 (Homo sapiens), P63165; SUMO1 binding to a labelled peptide, TR-FRET, 1 h; inhibition, % at 20 µM; 360,000 compounds, 0.33% hits; AID 602429, 2012; in the data active = inhibition above about 37%
# Target sequence (P63165 whole entry, looked up): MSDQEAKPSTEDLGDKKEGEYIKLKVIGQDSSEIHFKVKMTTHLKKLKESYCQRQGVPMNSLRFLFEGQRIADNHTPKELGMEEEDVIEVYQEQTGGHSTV
# STEP block: STEP phosphatase inhibitors, primary screen, biochemical, fluorescence intensity, uHTS; Tyrosine-protein phosphatase non-receptor type 5 (Homo sapiens), P54829; recombinant STEP, OMFP fluorogenic substrate; inhibition, % at 20 µM; 360,000 compounds, 0.25% hits;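 active = inhibition at 20 µM, scaled per plate between control wells, above about 37%, limit read from the data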;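 also: 0% = DMSO with enzyme and substrate and 100% = substrate only without enzyme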
#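 material = STEP tyrosine phosphatase | reagent = fluorogenic phosphatase substrate OMFP at 25 µM final | doses = single compound dose of 20 µM, 1% DMSO final | schedule = 20 min reaction, room temperature, in the dark | measured by = fluorescence, 480/540 nm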
# DNMT1 inh: human DNMT1 methyltransferase inhibitors, primary screen, biochemical, molecular beacon, fluorescence, HinP1I cleavage, uHTS | DNA (cytosine-5)-methyltransferase 1 (Homo sapiens), P26358 | inhibition (reported as % activation of signal), % at 10 µM | 360,000 compounds, 0.83% hits | AID 588458, 2011; in the data active = inhibition above about 50%
# DNMT1 confirm: DNMT1 methyltransferase inhibitor retest, confirmation, biochemical, molecular beacon, fluorescence, single concentration. DNMT1 molecular beacon HinP1I cleavage. inhibition, % at 10 µM. AID 602385, 2012. shares compounds with DNMT1 inh. 2,300 compounds, 8% hits;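 active = average inhibition of at least 30% in the single-concentration confirmation test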
# Beacon interf: beacon fluorescence artifact counter-screen; shares compounds with DNMT1 inh; activation (fluorescence interference), % at 10 µM; 2,300 compounds, 1% hits; DNMT1 molecular beacon spectral interference counterscreen, fluorescence 485/520; AID 602387;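 active = activation of at least 30% at 10 µM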;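 also: DNMT1 catalytic domain with a HinP1I cleavage step and a FAM/dabcyl DNA beacon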
# Starred values were filed as active, the others as inactive; / = no result shown. An excerpt weighted towards active compounds, which were near 2.1% of everything screened.
SMILES,GRK2 inh,Scp-1 inhibitor,LMPTP block,SUMO1-SIM PPI,STEP block,DNMT1 inh,DNMT1 confirm,Beacon interf
O=c1[nH]c(CN2CCN(S(=O)(=O)/C=C/c3ccccc3)CC2)nc2ccccc12,0,-9,-1,6,4,2,/,/
CCCCCCc1cc2cc(-c3nnc(-c4ccccc4OC)o3)c(=O)oc2cc1O,3,7,2,3,-4,100*,6,11
O=C(c1cnn(C(=O)c2ccco2)c1)c1cc(F)ccc1O,11,-10,-1,-2,2,2,/,/
COC(=O)c1ccc2c(CCO)c[nH]c2c1,3,6,-2,-3,0,2,/,/
COc1ccc(NC(=O)N(C)C[C@@H]2OCc3cn(nn3)CCCC(=O)N([C@@H](C)CO)C[C@H]2C)cc1,/,/,-2,3,3,63*,3,3
C/C(=N/NC(=O)c1ccc(Br)o1)c1cccs1,1,-5,-1,-14,0,1,/,/
COc1cccc(-c2[nH]nc3c2C(c2ccoc2)C(C#N)=C(N)O3)c1 (stereo not drawn),8,17,0,18,1,67*,4,1
O=C(Nc1c2c(nn1-c1ccc(Cl)cc1)CS(=O)(=O)C2)c1ccccc1,0,-7,-2,-4,1,-1,/,/
CCCc1cc(=O)oc2c(C)c(OCC(=O)c3ccc(N4CCCC4)cc3)ccc12,/,40,6,1,2,57*,6,-2
C=CCn1c(=O)c(C(=O)NC(C)c2ccccc2)c(O)c2ccccc21 (stereo not drawn),0,-11,1,3,-1,84*,3,4
Cc1c(C(N)=O)sc2ncn(CC(=O)OC(C)C)c(=O)c12,2,-5,-1,2,-4,78*,2,6
O=C1NN(c2ccccc2)C(=O)/C1=C/c1ccc(Sc2ccc(Cl)cc2)o1,2,9,5,21,2,88*,19,7
O=C(NCc1ccc(Cl)nc1)c1ccc2nc([C@@H]3O[C@H](CO)[C@H](O)[C@H](O)[C@H]3O)[nH]c2c1,/,/,1,0,1,4,/,/
O=C(CSc1nnc(NC(=O)c2ccco2)s1)Nc1ccc(F)cc1F,1,-13,-2,6,-4,4,/,/
COc1ccc(NC(=O)c2noc3c2CCC3)cc1,23,83*,7,12,7,108*,5,0
NS(=O)(=O)c1ccc(N/N=C/c2ccc(O)cc2O)c([N+](=O)[O-])c1,2,-2,3,-20,-4,-13,/,/
CCc1ccc(-c2cc(C(F)(F)F)n3nc(C(=O)Nc4cnn(Cc5ccc(C)cc5)c4)cc3n2)s1,0,-4,3,-5,20,56*,0,-7
CN(C)C(=O)c1cccc(-c2cnc3c(NC=O)cc(-c4ccccc4Cl)cn23)c1,/,/,1,-4,2,-5,/,/
O=[N+]([O-])c1ccc(-c2nc(Cl)c3c(n2)CCCC3)o1,/,/,-2,-35,1,1,/,/
Cc1c(C)c2c(OCC(=O)Nc3cccnc3)cc3c(c2oc1=O)CCC(C)(C)O3,0,-1,1,14,5,55*,1,2
Cc1ccc(C(=O)/C=C/Nc2cccc(O)c2)cc1,0,7,2,-18,3,-23,/,/
O=C(NCSc1ccnc(SCNC(=O)c2ccc(F)cc2)n1)c1ccc(F)cc1,0,38,0,2,6,52*,3,-6
N#Cc1c(SCC(=O)Nc2ccc(C(F)(F)F)cc2)sc2c(O)cc(=O)[nH]c12,0,50,-1,3,-1,1,/,/
CC(=O)c1cccc(Nc2cc(C)nc3ccccc23)c1,0,-1,36,-4,-2,1,/,/
COc1cc(OC)c2ccc(=O)oc2c1C(CCN1CCOCC1)c1ccc2c(c1)OCO2 (stereo not drawn),0,1,-1,-5,-1,61*,4,2
SMILES,GRK2 inh,Scp-1 inhibitor,LMPTP block,SUMO1-SIM PPI,STEP block,DNMT1 inh,DNMT1 confirm,Beacon interf
Cc1ccc(-c2[nH]ncc2/C=N/n2c(COc3ccccc3)nc3ccccc3c2=O)cc1,1,-8,1,-1,-1,67*,3,5
COc1ccc(N2CCN(S(=O)(=O)c3ccc(-c4cnc(C5CC5)o4)cc3)CC2)cc1,6,14,3,3,8,74*,4,4
C[C@@H](CN1C2=NC[C@H](C)N2C[C@H]1Cc1ccc(O)cc1)NC(=O)CCC1CCCCC1,0,0,-1,5,-1,0,/,/
C=C(CC[C@@H](O)C(C)(C)O)[C@H]1CC[C@]2(C)[C@@H]1CCC1[C@@]3(C)CCC(=O)C(C)(C)C3CC[C@]12C (stereo partly drawn),3,4,0,2,3,-4,/,/
COc1cccc2cc(C(=O)NCCc3c[nH]c4ccccc34)c(=O)oc12,0,-4,1,-17,-1,-4,/,/
C(=C\c1nc(N2CCCC2)c2ccccc2n1)/c1ccccc1,0,18,85*,-2,2,61*,3,3
Cc1ccc(C(=O)Nc2cccc(C(F)(F)F)c2)cc1NC(=O)c1[nH]cnc1C(N)=O,1,-3,-1,9,0,56*,3,-1
Cc1c(NS(=O)(=O)c2ccccc2)c(=O)n(-c2ccccc2)n1C,2,-5,0,-2,1,3,/,/
CCCS(=O)(=O)NC(=O)C1(C)CCN(C(=O)c2ccccc2OC(F)(F)F)C1 (stereo not drawn),/,/,-2,-3,-3,5,/,/
C=C(C)[C@@H]1CC[C@]2(C(=O)O)CC[C@]3(C)C(CCC4[C@@]5(C)CC[C@H](O)C(C)(C)C5CC[C@]43C)C12 (stereo partly drawn),3,-4,0,3,4,60*,-1,-16
